ChEMBL document CHEMBL1139596, “Non-competitive inhibitors of metabotropic glutamate receptor 5 (mGluR5)” (Bioorg Med Chem Lett, 2005)

Target: Metabotropic glutamate receptor 5 (Homo sapiens) (UniProt P41594)
Assay: Percent inhibition against metabotropic glutamate receptor 5 (mGluR5) at 10 uM

Metabotropic glutamate receptor 5 (Homo sapiens), sequence (P41594 21-1212 limits assumed): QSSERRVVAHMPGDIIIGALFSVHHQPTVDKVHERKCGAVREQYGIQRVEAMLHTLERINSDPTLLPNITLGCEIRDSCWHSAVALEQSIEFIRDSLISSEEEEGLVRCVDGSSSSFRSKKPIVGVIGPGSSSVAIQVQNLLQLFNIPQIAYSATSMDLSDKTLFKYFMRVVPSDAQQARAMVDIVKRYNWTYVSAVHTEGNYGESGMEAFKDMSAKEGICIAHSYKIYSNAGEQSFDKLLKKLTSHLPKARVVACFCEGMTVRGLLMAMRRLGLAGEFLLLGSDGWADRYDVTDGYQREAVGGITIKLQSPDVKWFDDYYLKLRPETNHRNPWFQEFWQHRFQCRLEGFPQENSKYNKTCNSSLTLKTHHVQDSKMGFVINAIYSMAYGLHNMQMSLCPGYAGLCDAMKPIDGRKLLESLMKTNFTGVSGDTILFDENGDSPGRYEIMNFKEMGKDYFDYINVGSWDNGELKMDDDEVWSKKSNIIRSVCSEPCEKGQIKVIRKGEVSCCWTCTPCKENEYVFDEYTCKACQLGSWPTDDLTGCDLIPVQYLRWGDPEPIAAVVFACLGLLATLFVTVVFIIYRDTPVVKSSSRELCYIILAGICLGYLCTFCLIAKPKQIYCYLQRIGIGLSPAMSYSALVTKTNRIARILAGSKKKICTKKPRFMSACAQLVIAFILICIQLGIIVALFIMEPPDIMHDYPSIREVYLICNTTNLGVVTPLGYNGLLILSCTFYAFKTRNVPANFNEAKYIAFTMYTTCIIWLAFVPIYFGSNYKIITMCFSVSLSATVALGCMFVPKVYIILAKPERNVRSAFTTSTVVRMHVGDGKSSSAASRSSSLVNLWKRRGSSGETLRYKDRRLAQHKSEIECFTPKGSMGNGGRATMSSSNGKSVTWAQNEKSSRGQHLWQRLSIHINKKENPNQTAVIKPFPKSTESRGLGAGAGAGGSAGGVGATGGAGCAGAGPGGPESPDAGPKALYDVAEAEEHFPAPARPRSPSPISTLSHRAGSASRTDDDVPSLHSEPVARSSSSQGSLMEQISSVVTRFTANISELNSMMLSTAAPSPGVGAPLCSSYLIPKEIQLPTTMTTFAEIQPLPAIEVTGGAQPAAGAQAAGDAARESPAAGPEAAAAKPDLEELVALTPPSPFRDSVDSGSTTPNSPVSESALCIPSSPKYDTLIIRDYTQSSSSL

| Structure (SMILES) | inhibition [%] |
| --- | --- |
| Cc1ccc(C(=O)COC(=O)c2ccc(N3C(=O)c4ccncc4C3=O)cc2)cc1C | 33 |
| Cc1ccc(C(=O)COC(=O)c2ccc(N3C(=O)COCC3=O)cc2)cc1C | 41 |
| O=C(COC(=O)c1ccc(N2C(=O)C3CC=CCC3C2=O)cc1)c1ccccc1 (stereo not drawn) | 18 |
| O=C(COC(=O)c1ccc(N2C(=O)C3CC=CCC3C2=O)cc1)c1ccc2c(c1)OCO2 (stereo not drawn) | 21 |
| Cc1ccc2c(c1)C(=O)N(c1ccc(C(=O)OCC(=O)c3ccc(C)c(C)c3)cc1)C2=O | 28 |
| Cc1cc2c(cc1C)C(=O)N(NC(=O)c1ccc(N3C(=O)C4CC=CCC4C3=O)cc1)C2=O (stereo not drawn) | < 35 |
| CC1(C)CCC(C)(C)c2cc(C(=O)COC(=O)c3ccc(N4C(=O)C5CC=CCC5C4=O)cc3)ccc21 (stereo not drawn) | 32 |
| COc1ccc(C(=O)COC(=O)c2ccc(N3C(=O)C4CC=CCC4C3=O)cc2)cc1 (stereo not drawn) | 39 |
| Cc1ccc(C(=O)N2CCCN2C(=O)c2ccc(N3C(=O)C4CC=CCC4C3=O)cc2)cc1C (stereo not drawn) | < 35 |
| Cc1ccc(C(=O)COC(=O)c2ccc(N3C(=O)C4=C(CCC4)C3=O)cc2)cc1C | 10 |
| Cc1ccc(C(=O)COC(=O)c2ccc(N3CCCC3=O)cc2)cc1C | 38 |
| Cc1ccc(C(=O)COC(=O)c2ccc(NC(=O)C3CC=CCC3C(=O)O)cc2)cc1C (stereo not drawn) | 34 |
| Cc1ccc(C(=O)CN2C(=O)c3ccc(N4C(=O)C5CC=CCC5C4=O)cc3C2=O)cc1C (stereo not drawn) | < 35 |
| Cc1ccc(C2CN(C(=O)c3ccc(N4C(=O)C5CC=CCC5C4=O)cc3)CCO2)cc1C (stereo not drawn) | < 35 |

Other lines, results leading:

| inhibition [%] | Structure (SMILES) |
| --- | --- |
| < 35 | Cc1ccc(NC(=O)Nc2ccc(N3C(=O)C4CC=CCC4C3=O)cc2)cc1C (stereo not drawn) |
| < 35 | Cc1ccc(CNC(=O)c2ccc(N3C(=O)C4CC=CCC4C3=O)cc2)cc1C (stereo not drawn) |
| < 35 | Cc1ccc(C(=O)NNC(=O)c2ccc(N3C(=O)C4CC=CCC4C3=O)cc2)cc1C (stereo not drawn) |
| < 35 | Cc1ccc(NC(=O)NCc2ccc(N3C(=O)C4CC=CCC4C3=O)cc2)cc1C (stereo not drawn) |
| < 35 | Cc1ccc(C(=O)CNC(=O)c2ccc(N3C(=O)C4CC=CCC4C3=O)cc2)cc1C (stereo not drawn) |
| < 35 | Cc1ccc(CCNC(=O)c2ccc(N3C(=O)C4CC=CCC4C3=O)cc2)cc1C (stereo not drawn) |
| < 35 | Cc1ccc(CNC(=O)Nc2ccc(N3C(=O)C4CC=CCC4C3=O)cc2)cc1C (stereo not drawn) |
| < 35 | Cc1ccc(OCCCNC(=O)c2ccc(N3C(=O)C4CC=CCC4C3=O)cc2)cc1C (stereo not drawn) |
| < 35 | Cc1ccc(C(=O)CN(C)C(=O)c2ccc(N3C(=O)C4CC=CCC4C3=O)cc2)cc1C (stereo not drawn) |
| < 35 | Cc1ccc(OCCNC(=O)c2ccc(N3C(=O)C4CC=CCC4C3=O)cc2)cc1C (stereo not drawn) |
| < 35 | Cc1ccc(NCC(=O)Nc2ccc(N3C(=O)C4CC=CCC4C3=O)cc2)cc1C (stereo not drawn) |
| < 35 | Cc1ccc(NC(=O)c2ccc(N3C(=O)C4CC=CCC4C3=O)cc2)cc1C (stereo not drawn) |
| < 35 | Cc1ccc(C(=O)COCc2ccc(N3C(=O)C4CC=CCC4C3=O)cc2)cc1C (stereo not drawn) |

Tested on: not listed separately
Assay: Half life was determined; 1-2h
Format: ADME

| half-life [h] | Structure (SMILES) |
| --- | --- |
| 2 | Cc1ccc(C(=O)COC(=O)c2ccc(N3C(=O)C4CCC(C)CC4C3=O)cc2)cc1C (stereo not drawn) |
| 2 | Cc1ccc(C(=O)COC(=O)c2ccc(N3C(=O)CCC3=O)cc2)cc1C |

Target: not listed separately
Assay: Inhibitory activity against metabotropic glutamate receptor 5 (mGluR5)
Summary of the method: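 Functional FLIPR assay in CHO cells transfected with mGlu5 receptor.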

| Structure (SMILES) | Ki [µM] |
| --- | --- |
| CC1=CCC2C(=O)N(c3ccc(C(=O)OCC(=O)c4ccc(C)c(C)c4)cc3)C(=O)C2C1 (stereo not drawn) | 0.216 |
| Cc1ccc(C(=O)COC(=O)c2ccc(N3C(=O)C4CCC(C)CC4C3=O)cc2)cc1C (stereo not drawn) | 0.113 |
| O=C(COC(=O)c1ccc(N2C(=O)C3CC=CCC3C2=O)cc1)c1ccc(N2CCOCC2)cc1 (stereo not drawn) | 3.36 |
| Cc1ccc(C(=O)COC(=O)c2ccc(N3C(=O)CC(C)C3=O)cc2)cc1C (stereo not drawn) | 0.411 |
| Cc1ccc(C(=O)COC(=O)c2ccc(N3C(=O)C4C5C=CC(C5)C4C3=O)cc2)cc1C (stereo not drawn) | 1.01 |
| Cc1ccc(C(=O)COC(=O)c2ccc(N3C(=O)CCCC3=O)cc2)cc1C | 3.27 |
| Cc1ccc(C(=O)COC(=O)c2ccc(N3C(=O)[C@H]4CCCC[C@H]4C3=O)cc2)cc1C | 0.19 |
| Cc1ccc(C(=O)COC(=O)c2ccc(N3C(=O)CC(C)CC3=O)cc2)cc1C | 1.84 |
| Cc1ccc(C(=O)COC(=O)c2ccc(N3C(=O)CCC3=O)cc2)cc1C | 0.506 |
| COc1ccc(C(=O)COC(=O)c2ccc(N3C(=O)C4CC=CCC4C3=O)cc2)cc1[N+](=O)[O-] (stereo not drawn) | 1.68 |
| O=C(COC(=O)c1ccc(N2C(=O)C3CC=CCC3C2=O)cc1)c1ccc(N2CCCC2)cc1 (stereo not drawn) | 1.09 |
| CC1=C(C)C(=O)N(c2ccc(C(=O)OCC(=O)c3ccc(C)c(C)c3)cc2)C1=O | 6.43 |
| O=C(COC(=O)c1ccc(N2C(=O)C3CC=CCC3C2=O)cc1)c1ccc2ccccc2c1 (stereo not drawn) | 0.303 |
| Cc1ccc(C(=O)COC(=O)c2ccc(N3C(=O)C4CC(Br)C(Br)CC4C3=O)cc2)cc1C (stereo not drawn) | 0.098 |
| O=C(COC(=O)c1ccc(N2C(=O)C3CC=CCC3C2=O)cc1)c1ccc2c(c1)CCCC2 (stereo not drawn) | 0.171 |
| O=C(COC(=O)c1ccc(N2C(=O)C3CC=CCC3C2=O)cc1)c1ccc2c(c1)OCCO2 (stereo not drawn) | 2.04 |
| CC1=CC(=O)N(c2ccc(C(=O)OCC(=O)c3ccc(C)c(C)c3)cc2)C1=O | 4.79 |
| O=C(COC(=O)c1ccc(N2C(=O)C3CC=CCC3C2=O)cc1)c1ccc2c(c1)CCC2 (stereo not drawn) | 0.401 |
| Cc1ccc(C(=O)COC(=O)c2ccc(N3C(=O)[C@@H]4CCCC[C@H]4C3=O)cc2)cc1C | 0.15 |
| Cc1ccc(C(=O)COC(=O)c2ccc(N3C(=O)C4CC=CCC4C3=O)cc2)cc1 (stereo not drawn) | 9.47 |
| O=C(COC(=O)c1ccc(N2C(=O)C3CC=CCC3C2=O)cc1)c1ccc(C2CCCCC2)cc1 (stereo not drawn) | 18 |

Next, values leading:

| Ki [µM] | Structure (SMILES) |
| --- | --- |
| 0.172 | Cc1ccc(C(=O)COC(=O)c2ccc(N3C(=O)C4CC=CCC4C3=O)cc2)cc1C (stereo not drawn) |
| 3.79 | Cc1ccc(C(=O)COC(=O)c2ccc(N3C(=O)C4CC=CCC4C3=O)cc2)cc1[N+](=O)[O-] (stereo not drawn) |
| 1.6 | COc1ccc(C(=O)COC(=O)c2ccc(N3C(=O)C4CC=CCC4C3=O)cc2)cc1OC (stereo not drawn) |
